Here are results for eight molecules from paper PMC11381611 (Heliyon, 2024).

SMILES strings stand for the structures. Structures can show the parent of a compound that is named as a salt.

Test system in the first series: not given
Assay: not given
The series is classed as in vivo. As to conditions: rat, plasma, po, 10.39 g/kg/day.
For orientation: AUC(0-inf) means total exposure, with the tail of the curve extrapolated. A higher AUC(0-inf) goes with more exposure. For orientation: AUC(0-t) means exposure summed from dosing to a finite time, without extrapolation to infinity. A high value points to more exposure. The term Cmax denotes the maximum level reached in the sampled fluid or tissue. By MRT inf is commonly meant a mean duration of stay, worked out from the concentration-time curve. As usually defined, the MRT last is the average time that molecules of a dose stay in the body. In general, half-life refers to the time needed for the level to fall by half in the phase considered. Read a high half-life as slow loss. Turning to `COc1cc2c(cc1OC)[C@@H]1Cc3ccc(OC)c(OC)c3CN1CC2` [tetrahydropalmatine], the AUC(0-inf) is 881 ± 47.2 ng·h/mL, the AUC(0-t) is 849 ± 54.3 ng·h/mL, the Cmax was 421 ± 97.7 ng/mL and the MRT inf was determined as 3.66 ± 0.54 h. Moreover, the MRT last is 2.91 ± 0.54 h and the half-life is 3.26 ± 1.13 h.
`C[n+]1cccc(C(=O)[O-])c1` [trigonelline] registered an AUC(0-inf) of 3890 ± 60.4 ng·h/mL, an exposure AUC(0-t) of 3860 ± 46.4 ng·h/mL, a Cmax of 1170 ± 39.8 ng/mL and an MRT inf of 4.53 ± 0.33 h. This molecule gave an MRT last of 4.18 ± 0.19 h and a half-life of 2.58 ± 0.24 h.
Molecule `O=c1c(-c2ccc(O)cc2)coc2c([C@@H]3O[C@H](CO)[C@@H](O)[C@H](O)[C@H]3O)c(O)ccc12` [puerarin] displayed an AUC(0-inf) of 615 ± 87.4 ng·h/mL, an AUC(0-t) of 603 ± 69.4 ng·h/mL, a Cmax of 145 ± 17 ng/mL and an MRT inf of 4.76 ± 1.55 h. The molecule further showed a mean residence time (MRT last) of 4.19 ± 0.83 h and a half-life of 7.06 ± 4.39 h.
Molecule `COc1ccc(-c2cc(=O)c3c(OC)c(OC)c(OC)c(OC)c3o2)cc1OC` [nobiletin] displayed an AUC(0-inf) of 9921 ± 87.6 ng·h/mL, an AUC(0-t) of 9892 ± 40.7 ng·h/mL, a Cmax of 2869 ± 22.6 ng/mL and an MRT inf of 3.28 ± 0.19 h. Besides, the MRT last was 3.24 ± 0.11 h and the half-life is 6.32 ± 0.89 h.
As to `COc1ccc2cc3[n+](cc2c1OC)CCc1cc2c(cc1-3)OCO2` [berberine], the AUC(0-inf) is 162 ± 12.8 ng·h/mL, the exposure AUC(0-t) came to 91.1 ± 52.9 ng·h/mL, the concentration peaked (Cmax) at 30.9 ± 28.6 ng/mL and the MRT inf was found to be 14.7 ± 7.88 h. For the same molecule, the MRT last came to 4.26 ± 0.61 h and the half-life is 11.9 ± 5 h.
In turn, `O=C(O)/C=C/c1ccccc1` [cinnamic acid] had an AUC(0-inf) of 7693 ± 68.4 ng·h/mL, an AUC(0-t) of 2010 ± 73.3 ng·h/mL, a Cmax of 800 ± 142 ng/mL and an MRT inf of 2.48 ± 2.81 h. The molecule also had an MRT last of 2.64 ± 1.31 h and a half-life of 4.78 ± 1.67 h.
`O=C1C[C@@H](c2ccc(O[C@@H]3O[C@H](CO)[C@@H](O)[C@H](O)[C@H]3O)cc2)Oc2cc(O)ccc21` [liquiritin]: the AUC(0-inf) was 747 ± 83.6 ng·h/mL, the AUC(0-t) came to 708 ± 49.2 ng·h/mL, the Cmax turned out to be 142 ± 8.69 ng/mL and the MRT inf worked out at 10.7 ± 5.65 h. Besides, the mean residence time (MRT last) is 6.75 ± 0.84 h and the half-life was 7.14 ± 2.06 h.

For a further series, the system named is Adr-induced arrhythmias. Description: Adr-induced arrhythmia in rats, electrocardiography. The series is classed as in vivo, rat. As to conditions: prophylactic administration, rats with Adr-induced arrhythmia; Fig. 5. In a few lines:
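Rats (8 per group) got test compound intragastrically once daily for 14 days (5.19, 10.39 or 20.77 g/kg/d), metoprolol tartrate […], or saline 5 mL/kg/d. 30 min after the last dose, rats were anaesthetised i.p. with 0.6 % nembutal (30 mg/kg) and lead II ECG recorded at 50 mm/s. Adrenaline was given by tail vein as cumulative boluses (8, 16, 32, 64, 128) at 10-min intervals or until death. Read-outs were QRS duration and QTc = QT/√RR, as mean ± s.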
For `COCCc1ccc(OCC(O)CNC(C)C)cc1` (centres unmarked) [Meto, metoprolol tartrate], the QRS interval entry is on record as “no significant effect” and the QTc interval result is reported as “shortened”.
